Where two headings read alike, the source gives them in different places.
Tests used:
[1] = cited from earlier work
[2] = Stopped-flow kinetics of release of NO from the nitrophorins; format: binding, Rhodnius prolixus
Method in brief: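 Stopped-flow measurement of NO release from NO-bound nitrophorins with native or M0-bearing N-termini. Dissociation Kd obtained at pH 5.0 and 7.5 in dilute solution, 5–10 μM protein in 100 mM sodium phosphate buffer.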

[3] = Size-exclusion FPLC retention of nitrophorins, mutants and ligand complexes; format: physicochemical, Rhodnius prolixus; conditions: under any conditions / at any pH
Method in brief: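 Analytical run on Superdex75 at 4 °C in 100 mM sodium acetate, NaCl added to 220 mM total ionic strength. Protein at 1 mM was run at pH 5.0, 5.25, 5.5 and 5.75. Separately, protein from 1 to 0.025 mM was run at pH 5.0. Elution position compared with molecular weight standards.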

factor by which having M0 present increased the Kd for the loss of NO ([2]; pH 5.0)	factor by which having M0 present increased the Kd for the loss of NO ([2]; pH 7.5)	Substance	NO Kd (NO dissociation) ([1]; pH 5.0, ref 29)	NO Kd (NO dissociation) ([1]; pH 7.5)	dimer formation [3]	NO Kd (NO dissociation) ([1]; column pH 7.5, measured at pH 8.0 rather than pH 7.5 (footnote a))	NO Kd (NO dissociation) ([1]; pH 5.0, ref 17)
		NP2(D1A): D1A mutant of NP2, no M0 present	0.015 ± 0.005 s^–1	0.089 ± 0.002 s^–1			
1.6	1.7	NP2: nitrophorin 2 of Rhodnius prolixus; in b68 named without construct					
		(M0)NP2: recombinant NP2 retaining M0 (N-terminus MDCST...)	0.049 ± 0.002 s^–1	0.161 ± 0.005 s^–1	do not form dimers	0.12 ± 0.01 ^a s^–1	0.05 ± 0.01 s^–1

From paper PMC4303305 (Biochemistry, 2014)
